Data from ChEMBL document CHEMBL3865805, “Discovery and antiplatelet activity of a selective PI3Kβ inhibitor (MIPS-9922)” (Eur J Med Chem, 2016).
Activity calls are given as the source filed them. The calls are words filed in the database; no cut-off is given here.

Experiments:
Platelet [1] = test: […] activity in human washed platelets assessed as […] ADP-induced platelet aggregation at 10 to 1000 nM preincubated for 5 mins followed by ADP stimulation after 10 mins by light transmission aggregometric analysis; type: functional, cell-based
[2] = target: T1, Phosphatidylinositol 4,5-bisphosphate 3-kinase catalytic subunit beta isoform (Homo sapiens, UniProt P42338); test: Inhibition of PI3Kbeta (unknown origin) expressed in baculovirus-infected fall armyworm sf21 cells co-expressing p85 by kinase-glo luminescence assay
Method in brief: (§1)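 Recombinant p110 isoforms made by baculovirus in Sf21 cells. Kinase activity read by Kinase-Glo luminescence at 10 µM ATP. IC50 taken as the mean of at least two duplicate experiments.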
Target sequence in this assay (P42338 whole entry, canonical isoform): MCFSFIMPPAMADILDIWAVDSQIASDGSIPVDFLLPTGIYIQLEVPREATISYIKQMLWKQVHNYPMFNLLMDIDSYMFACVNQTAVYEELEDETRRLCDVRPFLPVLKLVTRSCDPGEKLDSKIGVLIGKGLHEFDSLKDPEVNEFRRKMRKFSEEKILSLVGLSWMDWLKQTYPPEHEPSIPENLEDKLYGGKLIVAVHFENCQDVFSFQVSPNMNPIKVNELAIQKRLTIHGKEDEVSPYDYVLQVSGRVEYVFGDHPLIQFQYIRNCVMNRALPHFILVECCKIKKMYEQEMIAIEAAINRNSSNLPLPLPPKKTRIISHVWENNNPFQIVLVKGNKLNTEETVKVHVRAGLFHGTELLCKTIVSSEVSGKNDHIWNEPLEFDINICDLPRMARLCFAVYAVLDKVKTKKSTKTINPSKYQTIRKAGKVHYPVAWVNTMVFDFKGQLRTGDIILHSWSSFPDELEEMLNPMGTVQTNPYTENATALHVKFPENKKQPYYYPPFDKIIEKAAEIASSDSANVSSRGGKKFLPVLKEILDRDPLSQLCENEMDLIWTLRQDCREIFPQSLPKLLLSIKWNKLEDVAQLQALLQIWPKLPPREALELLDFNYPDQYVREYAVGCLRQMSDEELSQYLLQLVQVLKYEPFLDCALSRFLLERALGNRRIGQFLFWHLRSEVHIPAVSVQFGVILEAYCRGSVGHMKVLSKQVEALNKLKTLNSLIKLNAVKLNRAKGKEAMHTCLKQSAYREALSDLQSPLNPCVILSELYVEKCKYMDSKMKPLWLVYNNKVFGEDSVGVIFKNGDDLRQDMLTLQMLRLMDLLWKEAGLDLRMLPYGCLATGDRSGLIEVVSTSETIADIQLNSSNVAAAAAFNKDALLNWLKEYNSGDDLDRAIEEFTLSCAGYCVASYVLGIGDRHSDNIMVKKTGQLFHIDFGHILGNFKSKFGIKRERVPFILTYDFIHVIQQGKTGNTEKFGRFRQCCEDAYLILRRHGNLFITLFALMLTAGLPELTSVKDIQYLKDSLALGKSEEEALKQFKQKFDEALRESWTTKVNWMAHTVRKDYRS

[3] = target: T2, Phosphatidylinositol 4,5-bisphosphate 3-kinase catalytic subunit delta isoform (Homo sapiens, UniProt O00329); test: Inhibition of PI3Kdelta (unknown origin) expressed in baculovirus-infected fall armyworm sf21 cells co-expressing p85 by kinase-glo luminescence assay; method in brief: as §1
T2 sequence (O00329 whole entry): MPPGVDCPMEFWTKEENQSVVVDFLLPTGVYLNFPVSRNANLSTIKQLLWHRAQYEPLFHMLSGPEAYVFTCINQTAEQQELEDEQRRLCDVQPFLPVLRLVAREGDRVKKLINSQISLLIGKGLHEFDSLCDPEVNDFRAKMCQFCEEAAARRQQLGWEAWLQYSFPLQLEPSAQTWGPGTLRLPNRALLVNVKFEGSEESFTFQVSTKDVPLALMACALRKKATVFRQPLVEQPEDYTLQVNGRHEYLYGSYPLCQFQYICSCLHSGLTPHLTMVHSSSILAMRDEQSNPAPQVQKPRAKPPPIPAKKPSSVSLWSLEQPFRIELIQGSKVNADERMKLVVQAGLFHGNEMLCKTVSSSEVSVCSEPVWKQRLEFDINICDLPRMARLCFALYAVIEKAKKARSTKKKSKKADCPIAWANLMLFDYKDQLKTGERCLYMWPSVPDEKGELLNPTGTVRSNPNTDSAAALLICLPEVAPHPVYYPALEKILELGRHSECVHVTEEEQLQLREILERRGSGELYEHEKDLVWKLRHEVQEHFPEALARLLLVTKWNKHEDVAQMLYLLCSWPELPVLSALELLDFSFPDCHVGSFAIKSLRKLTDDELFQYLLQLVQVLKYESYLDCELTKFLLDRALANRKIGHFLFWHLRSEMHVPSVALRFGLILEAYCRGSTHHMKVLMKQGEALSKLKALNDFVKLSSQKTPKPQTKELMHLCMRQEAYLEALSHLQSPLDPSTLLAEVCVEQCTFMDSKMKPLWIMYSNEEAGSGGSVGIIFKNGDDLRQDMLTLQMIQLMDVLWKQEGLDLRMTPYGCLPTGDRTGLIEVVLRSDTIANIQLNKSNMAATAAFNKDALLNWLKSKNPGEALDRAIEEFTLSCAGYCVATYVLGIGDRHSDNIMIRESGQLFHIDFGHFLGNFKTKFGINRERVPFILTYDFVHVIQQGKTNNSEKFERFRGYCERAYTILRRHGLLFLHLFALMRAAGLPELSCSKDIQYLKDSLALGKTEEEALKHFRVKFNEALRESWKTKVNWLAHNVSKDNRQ

[4] = target: T1, Phosphatidylinositol 4,5-bisphosphate 3-kinase catalytic subunit beta isoform; test: Inhibition of PI3Kbeta in human washed platelets assessed as suppression of ADP-induced platelet aggregation at 1 to 1000 nM preincubated for 5 mins followed by ADP stimulation after 10 mins by light transmission aggregometric analysis
Method in brief: (§2)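 Washed human platelets in a conventional aggregometer. Aggregation induced by ADP; IC50 taken from the dose-response curve.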
Target sequence in this assay (P42338 whole entry, looked up, canonical isoform): as the sequence (P42338 whole entry, canonical isoform) above

[5] = Inhibition of PI3Kbeta in human washed platelets assessed as suppression of TRAP-induced platelet aggregation at 10 to 1000 nM preincubated for 5 mins followed by TRAP stimulation after 10 mins by light transmission aggregometric analysis
[6] = target: T1, Phosphatidylinositol 4,5-bisphosphate 3-kinase catalytic subunit beta isoform; test: Inhibition of PI3Kbeta in human washed platelets assessed as suppression of ADP-induced platelet aggregation preincubated for 5 mins followed by ADP stimulation after 10 mins by light transmission aggregometric analysis; method in brief: as §2
Target sequence in this assay (P42338 whole entry, looked up, canonical isoform): as the sequence (P42338 whole entry, canonical isoform) above

[7] = target: T1, Phosphatidylinositol 4,5-bisphosphate 3-kinase catalytic subunit beta isoform; test: Inhibition of PI3Kbeta in human washed platelets assessed as suppression of ADP-induced platelet aggregation at 0.5 uM preincubated for 5 mins followed by 25 uM ADP stimulation after 10 mins by light transmission aggregometric analysis
Method in brief: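 Washed human platelets in an aggregometer. Inhibitor at 0.5 µM. Aggregation induced by 5, 10 or 25 µM ADP; percent inhibition read.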
Target sequence in this assay (P42338 whole entry, looked up, canonical isoform): as the sequence (P42338 whole entry, canonical isoform) above

Platelet [8] = test: Antiplatelet activity against human washed platelets assessed as reduction in shear-induced stationary platelet adhesionto vWF matrix at 2 uM preincubated for 5 mins followed by blood perfusion after 4 mins; type: functional, cell-based
Method in brief: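 Human whole blood, anticoagulated, perfused over a vWf matrix at 1800 s^-1 for 4 min; stationary platelet adhesion scored. Vehicle DMSO 0.25% taken as 100%. Drug tested up to 5 µM. t test against 0.1 µM drug.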

[9] = Drug level in iv dosed rat serum after 5 mins by LC-MS analysis; type: ADME, organism-based; conditions: read-out: Drug uptake
[10] = Drug level in iv dosed rat serum after 60 mins by LC-MS analysis; type: ADME, organism-based; conditions: read-out: Drug uptake

SMILES | IC50 [2] [nM] | IC50 [3] [nM] | other results
NCCCC[C@H](N)C(=O)N1CCN(c2nc(N3CCOCC3)nc(-n3c(C(F)F)nc4ccccc43)n2)CC1 |  |  | Activity (Platelet [1]): Active
O=C(C1CCCN1)N1CCC(c2nc(N3CCOCC3)nc(-n3c(C(F)F)nc4ccccc43)n2)CC1 (single isomer, unassigned) | 2000 |  | 
FC(F)c1nc2ccccc2n1-c1nc(NC2CCNCC2)nc(N2CCOCC2)n1 | 2110 |  | 
CC(=O)NC1CCN(c2nc(N3CCOCC3)nc(-n3c(C(F)F)nc4ccccc43)n2)CC1 | 521 |  | 
NCCC1CCN(c2nc(N3CCOCC3)nc(-n3c(C(F)F)nc4ccccc43)n2)CC1 | 190 | 1000 | inhibition [4]: Active; inhibition [5]: Active
O=C([C@@H]1CCCN1)N1CCN(c2nc(N3CCOCC3)nc(-n3c(C(F)F)nc4ccccc43)n2)CC1 |  |  | inhibition [6]: Dose-dependent effect; inhibition [5]: Active
N[C@@H](CC(=O)N1CCN(c2nc(N3CCOCC3)nc(-n3c(C(F)F)nc4ccccc43)n2)CC1)c1ccccc1 | 1800 | 17000 | 
O=C(C1CCNCC1)N1CCN(c2nc(N3CCOCC3)nc(-n3c(C(F)F)nc4ccccc43)n2)CC1 | 3210 | 330 | 
Cc1cc(C(C)Nc2ccccc2)c2nc(N3CCOCC3)cc(=O)n2c1 (stereo not drawn) |  |  | inhibition [7]: Active; inhibition (Platelet [8]): Active; concentration at 5 min [9]: 2000 nM; concentration at 1 h [10]: 200 nM
NCC(=O)NCC1CCN(c2nc(N3CCOCC3)nc(-n3c(C(F)F)nc4ccccc43)n2)CC1 | 428 |  | 
C[C@H](N)C(=O)N1CCC(c2nc(N3CCOCC3)nc(-n3c(C(F)F)nc4ccccc43)n2)CC1 | 540 | 1090 | 
NCC1CCN(c2nc(N3CCOCC3)nc(-n3c(C(F)F)nc4ccccc43)n2)CC1 | 811 |  | 
C[C@@H](N)C(=O)N1CCC(c2nc(N3CCOCC3)nc(-n3c(C(F)F)nc4ccccc43)n2)CC1 | 3200 | 740 | 
CC(C)C[C@H](N)CC(=O)N1CCN(c2nc(N3CCOCC3)nc(-n3c(C(F)F)nc4ccccc43)n2)CC1 | > 10000 | 9100 | 
NCC(=O)N1CCC(Nc2nc(N3CCOCC3)nc(-n3c(C(F)F)nc4ccccc43)n2)CC1 | 1060 |  | 
NCC(=O)N1CCC(c2nc(N3CCOCC3)nc(-n3c(C(F)F)nc4ccccc43)n2)CC1 | 360 | 120 | 
O=C([C@H]1CCCN1)N1CCN(c2nc(N3CCOCC3)nc(-n3c(C(F)F)nc4ccccc43)n2)CC1 | 36 | 12 | inhibition [6]: Dose-dependent effect; inhibition [5]: Active
NCC(=O)NC1CCN(c2nc(N3CCOCC3)nc(-n3c(C(F)F)nc4ccccc43)n2)CC1 | 1330 |  | 
NCC(=O)NC1CCCN(c2nc(N3CCOCC3)nc(-n3c(C(F)F)nc4ccccc43)n2)C1 (stereo not drawn) | 1210 |  | 
NC1CCN(c2nc(N3CCOCC3)nc(-n3c(C(F)F)nc4ccccc43)n2)CC1 | 955 |  | 
C[C@H](N)C(=O)N1CCN(c2nc(N3CCOCC3)nc(-n3c(C(F)F)nc4ccccc43)n2)CC1 |  |  | inhibition [4]: Active
NC1CCCN(c2nc(N3CCOCC3)nc(-n3c(C(F)F)nc4ccccc43)n2)C1 (stereo not drawn) | 554 |  | 
